In ChEMBL document CHEMBL2417474, “Synthesis, antiproliferative and anti-inflammatory activities of some novel 6-aryl-2-(p-(methanesulfonyl)phenyl)-4,5-dihydropyridazi-3(2H)-ones” (Eur J Med Chem, 2013):

Tests used:
Rattus norvegicus [1] = experiment: Antiinflammatory activity in Wistar rat assessed as inhibition of carrageenan-induced paw edema at 0.05 mmol/kg, po administered 30 mins prior challenge measured after 5 hrs; format: functional
Summary of the method: (§1)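 Wistar rats of either sex, 150–175 g, fasted 16 h, 6 per group. Dosed orally at 0.05 mmol/kg, suspended in 1% CMC in water (10 ml/kg). 30 min later, 0.1 ml of 1% carrageenan in saline injected subplantar into the left hind paw. Paw volume read by plethysmometer at 0, 3 and 5 h. % inhibition = (1 − Vt/Vc) × 100 against the vehicle group.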

Rattus norvegicus [2] = experiment: Antiinflammatory activity in Wistar rat assessed as inhibition of carrageenan-induced paw edema at 0.05 mmol/kg, po administered 30 mins prior challenge measured after 3 hrs; format: functional; summary of the method: as §1
HL-60(TB) = experiment: Growth inhibition of human HL-60(TB) cells assessed as cell growth at 10 uM after 48 hrs by sulforhodamine B assay; format: functional; settings: HL-60, 48 h, read-out: Activity
Rattus norvegicus [3] = experiment: Ulcerogenic activity in Wistar albino rat at 0.15 mmol/kg, po measured after 6 hrs; format: toxicity, organism-based; settings: in vivo
Summary of the method: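 Acute gastric ulcer test in Wistar rats (160–220 g) fasted 24 h, randomized into groups of six. Compound (0.15 mmol/kg) suspended in 1% w/v CMC in distilled water (10 ml/kg vehicle) was given orally, with vehicle and etoricoxib groups alongside. Animals were sacrificed under deep ether anesthesia 6 h after dosing.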

UO-31 = experiment: Growth inhibition of human UO31 cells assessed as cell growth at 10 uM after 48 hrs by sulforhodamine B assay; format: functional; settings: UO-31, 48 h, read-out: Activity
Summary of the method: (§2)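 Single-dose NCI screen. Tumor lines were cultured in medium with 5% fetal calf serum and 2 mM L-glutamine, preincubated 24 h, then given compound in DMSO. After 48 h continuous exposure, cell growth was estimated by sulforhodamine B protein assay.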

[4] = Growth inhibition of human NCI-ADR-RES cells assessed as cell growth at 10 uM after 48 hrs by sulforhodamine B assay; format: functional; settings: read-out: Activity
NCI-H522 = experiment: Growth inhibition of human NCI-H522 cells assessed as cell growth at 10 uM after 48 hrs by sulforhodamine B assay; format: functional; settings: NCI-H522, 48 h, read-out: Activity
NCI-H23 = experiment: Growth inhibition of human NCI-H23 cells assessed as cell growth at 10 uM after 48 hrs by sulforhodamine B assay; format: functional; settings: NCI-H23, 48 h, read-out: Activity
MOLT-4 = experiment: Growth inhibition of human MOLT4 cells assessed as cell growth at 10 uM after 48 hrs by sulforhodamine B assay; format: functional; settings: MOLT-4, 48 h, read-out: Activity
K562 = experiment: Growth inhibition of human K562 cells assessed as cell growth at 10 uM after 48 hrs by sulforhodamine B assay; format: functional; settings: K562, 48 h, read-out: Activity
MDA-MB-435 = experiment: Growth inhibition of human MDA-MB-435 cells assessed as cell growth at 10 uM after 48 hrs by sulforhodamine B assay; format: functional; settings: MDA-MB-435, 48 h, read-out: Activity
SR = experiment: Growth inhibition of human SR cells assessed as cell growth at 10 uM after 48 hrs by sulforhodamine B assay; format: functional; settings: read-out: Activity; summary of the method: as §2
[5] = Growth inhibition of human Hs 578T cells assessed as cell growth at 10 uM after 48 hrs by sulforhodamine B assay; format: functional; settings: read-out: Activity
RPMI-8226 = experiment: Growth inhibition of human RPMI8226 cells assessed as cell growth at 10 uM after 48 hrs by sulforhodamine B assay; format: functional; settings: RPMI-8226, 48 h, read-out: Activity
OVCAR-3 = experiment: Growth inhibition of human OVCAR3 cells assessed as cell growth at 10 uM after 48 hrs by sulforhodamine B assay; format: functional; settings: OVCAR-3, 48 h, read-out: Activity
[6] = Growth inhibition of human EKVX cells assessed as cell growth at 10 uM after 48 hrs by sulforhodamine B assay; format: functional; settings: read-out: Activity
MDA-MB-468 = experiment: Growth inhibition of human MDA-MB-468 cells assessed as cell growth at 10 uM after 48 hrs by sulforhodamine B assay; format: functional; settings: MDA-MB-468, 48 h, read-out: Activity
T47D = experiment: Growth inhibition of human T47D cells assessed as cell growth at 10 uM after 48 hrs by sulforhodamine B assay; format: functional; settings: read-out: Activity; summary of the method: as §2
CAKI-1 = experiment: Growth inhibition of human CAKI-1 cells assessed as cell growth at 10 uM after 48 hrs by sulforhodamine B assay; format: functional; settings: CAKI-1, 48 h, read-out: Activity
SK-MEL-5 = experiment: Growth inhibition of human SK-MEL-5 cells assessed as cell growth at 10 uM after 48 hrs by sulforhodamine B assay; format: functional; settings: SK-MEL-5, 48 h, read-out: Activity
SF-295 = experiment: Growth inhibition of human SF295 cells assessed as cell growth at 10 uM after 48 hrs by sulforhodamine B assay; format: functional; settings: SF-295, 48 h, read-out: Activity

CS(=O)(=O)c1ccc(N2N=C(c3ccc(Cl)c(Cl)c3)CCC2=O)cc1
inhibition in vivo at 50 µmol/kg (Rattus norvegicus [1]): 34.2% | inhibition in vivo at 50 µmol/kg (Rattus norvegicus [2]): 26.6%

CS(=O)(=O)c1ccc(N2N=C(c3ccc(O)c(Cl)c3)CCC2=O)cc1
inhibition in vivo at 50 µmol/kg (Rattus norvegicus [1]): 55.2% | inhibition in vivo at 50 µmol/kg (Rattus norvegicus [2]): 43.3% | growth at 10 µM (HL-60(TB)): 66.7%

Cc1ccc(O)c(C2=NN(c3ccc(S(C)(=O)=O)cc3)C(=O)CC2)c1
Activity (Rattus norvegicus [3]): Non-toxic | inhibition in vivo at 50 µmol/kg (Rattus norvegicus [1]): 86.8% | inhibition in vivo at 50 µmol/kg (Rattus norvegicus [2]): 66.6% | growth at 10 µM (UO-31): 70%

Cc1cc(C2=NN(c3ccc(S(C)(=O)=O)cc3)C(=O)CC2)ccc1O
inhibition in vivo at 50 µmol/kg (Rattus norvegicus [1]): 60.5% | inhibition in vivo at 50 µmol/kg (Rattus norvegicus [2]): 26.6%

CS(=O)(=O)c1ccc(N2N=C(c3ccccc3)CCC2=O)cc1
inhibition in vivo at 50 µmol/kg (Rattus norvegicus [1]): 47.3% | inhibition in vivo at 50 µmol/kg (Rattus norvegicus [2]): 26.6%

CS(=O)(=O)c1ccc(N2N=C(c3ccc(Cl)cc3)CCC2=O)cc1
inhibition in vivo at 50 µmol/kg (Rattus norvegicus [1]): 36.8% | inhibition in vivo at 50 µmol/kg (Rattus norvegicus [2]): 26.6% | growth at 10 µM [4]: 58.3% | growth at 10 µM (NCI-H522): 25.4% | growth at 10 µM (NCI-H23): 65.3%

CS(=O)(=O)c1ccc(N2N=C(c3ccc(Br)cc3)CCC2=O)cc1
inhibition in vivo at 50 µmol/kg (Rattus norvegicus [1]): 31.5% | inhibition in vivo at 50 µmol/kg (Rattus norvegicus [2]): 10%

CS(=O)(=O)c1ccc(N2N=C(c3ccc(F)cc3)CCC2=O)cc1
inhibition in vivo at 50 µmol/kg (Rattus norvegicus [1]): 73.6% | inhibition in vivo at 50 µmol/kg (Rattus norvegicus [2]): 60% | growth at 10 µM (MOLT-4): 44.7% | growth at 10 µM (K562): 41.8%

COc1ccc(C2=NN(c3ccc(S(C)(=O)=O)cc3)C(=O)CC2)cc1
inhibition in vivo at 50 µmol/kg (Rattus norvegicus [1]): 68.4% | inhibition in vivo at 50 µmol/kg (Rattus norvegicus [2]): 46.7% | growth at 10 µM (UO-31): 62.1% | growth at 10 µM (MDA-MB-435): 7.92% | growth at 10 µM (SR): 64%

CC(C)(C)c1ccc(C2=NN(c3ccc(S(C)(=O)=O)cc3)C(=O)CC2)cc1
inhibition in vivo at 50 µmol/kg (Rattus norvegicus [1]): 68.4% | inhibition in vivo at 50 µmol/kg (Rattus norvegicus [2]): 50% | growth at 10 µM [5]: 70.7% | growth at 10 µM (RPMI-8226): 69.6%

CS(=O)(=O)c1ccc(N2N=C(c3ccc(-c4ccccc4)cc3)CCC2=O)cc1
inhibition in vivo at 50 µmol/kg (Rattus norvegicus [1]): 21% | inhibition in vivo at 50 µmol/kg (Rattus norvegicus [2]): 6.6% | growth at 10 µM [5]: 64.6% | growth at 10 µM (OVCAR-3): 42.1% | growth at 10 µM [6]: 29.6%

CS(=O)(=O)c1ccc(N2N=C(c3ccc(Oc4ccccc4)cc3)CCC2=O)cc1
inhibition in vivo at 50 µmol/kg (Rattus norvegicus [1]): 65.7% | inhibition in vivo at 50 µmol/kg (Rattus norvegicus [2]): 50% | growth at 10 µM (MDA-MB-468): 41.6% | growth at 10 µM (T47D): 44.4% | growth at 10 µM (UO-31): 48.8% | growth at 10 µM (CAKI-1): 49.8% | growth at 10 µM (SK-MEL-5): 35.1% | growth at 10 µM (SF-295): 28.8% | growth at 10 µM [6]: 20.1% | growth at 10 µM (K562): 39.7%

COc1ccc(C2=NN(c3ccc(S(C)(=O)=O)cc3)C(=O)CC2)cc1OC
Activity (Rattus norvegicus [3]): Non-toxic | inhibition in vivo at 50 µmol/kg (Rattus norvegicus [1]): 82.4% | inhibition in vivo at 50 µmol/kg (Rattus norvegicus [2]): 66.6%

Cc1ccc(-c2ncc(Cl)cc2-c2ccc(S(C)(=O)=O)cc2)cn1 [ETORICOXIB]
inhibition in vivo at 50 µmol/kg (Rattus norvegicus [1]): 86.8% | inhibition in vivo at 50 µmol/kg (Rattus norvegicus [2]): 83.3%
